Assay results from ChEMBL document CHEMBL1221342, “Synthesis and in vitro antitumor activity of new 4,5-dihydropyrazole derivatives” (Bioorg Med Chem, 2010).

Tests used:
[1] = test system: SNB-75; experiment: Growth inhibition of human SNB75 cells after 48 hrs by SRB assay; type: functional; conditions: SNB-75, 48 h
In short: (§1)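 NCI 60-cell-line screen. Cells grown in RPMI1640 with 5% fetal calf serum and 2 mM L-glutamine, with inoculum density set by cell line. Preincubated 24 h, then given compound in DMSO at 10^-4 to 10^-8 M (five 10-fold steps) for 48 h continuous exposure. Growth measured by SRB protein assay. GI50, TGI and LC50 reported as –log molar.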

[2] = test system: NCI-H460; experiment: Growth inhibition of human NCI-H460 cells after 48 hrs by SRB assay; type: functional; conditions: NCI-H460, 48 h; in short: as §1
[3] = test system: MDA-MB-435; experiment: Growth inhibition of human MDA-MB-435 cells after 48 hrs by SRB assay; type: functional; conditions: MDA-MB-435, 48 h; in short: as §1
[4] = test system: NCI-H460; experiment: Cytotoxicity against human NCI-H460 cells after 72 hrs by SRB assay; type: functional, cell-based; conditions: NCI-H460, 72 h
In short: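 NCI-H460 (ATCC) cells seeded in 96-well plates in growth medium. Scalar drug concentrations added 24 h after plating, then 72 h exposure. Surviving cells stained with sulforhodamine B, OD read at 570 nm. IC50 (50% growth inhibition) fitted from dose–response curves. Mean ± SE of at least three independent experiments.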

[5] = test system: Malme-3M; experiment: Growth inhibition of human MALME-3M cells after 48 hrs by SRB assay; type: functional; in short: as §1
[6] = test system: HCC 2998; experiment: Growth inhibition of human HCC2998 cells after 48 hrs by SRB assay; type: functional; conditions: HCC 2998, 48 h; in short: as §1
[7] = test system: CAKI-1; experiment: Growth inhibition of human Caki1 cells after 48 hrs by SRB assay; type: functional; conditions: CAKI-1, 48 h; in short: as §1
[8] = test system: 786-0; experiment: Growth inhibition of human 786-0 cells after 48 hrs by SRB assay; type: functional; conditions: 786-0, 48 h; in short: as §1
[9] = test system: HOP-62; experiment: Growth inhibition of human HOP62 cells after 48 hrs by SRB assay; type: functional; conditions: HOP-62, 48 h; in short: as §1
[10] = test system: IGROV-1; experiment: Growth inhibition of human IGROV1 cells after 48 hrs by SRB assay; type: functional; conditions: IGROV-1, 48 h; in short: as §1
[11] = test system: SK-MEL-5; experiment: Growth inhibition of human SK-MEL-5 cells after 48 hrs by SRB assay; type: functional; conditions: SK-MEL-5, 48 h; in short: as §1
[12] = test system: OVCAR-8; experiment: Growth inhibition of human OVCAR8 cells after 48 hrs by SRB assay; type: functional; conditions: OVCAR-8, 48 h; in short: as §1
[13] = test system: M14; experiment: Growth inhibition of human M14 cells after 48 hrs by SRB assay; type: functional; conditions: M14, 48 h; in short: as §1
[14] = test system: K562; experiment: Growth inhibition of human K562 cells after 48 hrs by SRB assay; type: functional; conditions: K562, 48 h; in short: as §1
[15] = test system: EKVX; experiment: Growth inhibition of human EKVX cells after 48 hrs by SRB assay; type: functional; in short: as §1
[16] = test system: U-251; experiment: Growth inhibition of human U251 cells after 48 hrs by SRB assay; type: functional; conditions: U-251, 48 h; in short: as §1
[17] = test system: HT-29; experiment: Growth inhibition of human HT-29 cells after 48 hrs by SRB assay; type: functional; conditions: HT-29, 48 h; in short: as §1
[18] = test system: DU-145; experiment: Growth inhibition of human DU145 cells after 48 hrs by SRB assay; type: functional; conditions: DU-145, 48 h; in short: as §1
[19] = test system: SK-OV-3; experiment: Growth inhibition of human SKOV3 cells after 48 hrs by SRB assay; type: functional; conditions: SK-OV-3, 48 h; in short: as §1
[20] = test system: SW-620; experiment: Growth inhibition of human SW620 cells after 48 hrs by SRB assay; type: functional; conditions: SW-620, 48 h; in short: as §1
[21] = test system: UACC-62; experiment: Growth inhibition of human UACC62 cells after 48 hrs by SRB assay; type: functional; conditions: UACC-62, 48 h; in short: as §1
[22] = test system: NCI/ADR-RES; experiment: Growth inhibition of human NCI/ADR-RES cells after 48 hrs by SRB assay; type: functional; in short: as §1
[23] = test system: SR; experiment: Growth inhibition of human SR cells after 48 hrs by SRB assay; type: functional; in short: as §1
[24] = test system: UO-31; experiment: Growth inhibition of human UO31 cells after 48 hrs by SRB assay; type: functional; conditions: UO-31, 48 h; in short: as §1
[25] = test system: T47D; experiment: Growth inhibition of human T47D cells after 48 hrs by SRB assay; type: functional; in short: as §1
[26] = test system: SF-539; experiment: Growth inhibition of human SF539 cells after 48 hrs by SRB assay; type: functional; conditions: SF-539, 48 h; in short: as §1
[27] = test system: HCT-116; experiment: Growth inhibition of human HCT116 cells after 48 hrs by SRB assay; type: functional; conditions: HCT-116, 48 h; in short: as §1
[28] = Growth inhibition of human Hs 578T cells after 48 hrs by SRB assay; type: functional; in short: as §1
[29] = test system: SF-268; experiment: Growth inhibition of human SF268 cells after 48 hrs by SRB assay; type: functional; conditions: SF-268, 48 h; in short: as §1
[30] = test system: OVCAR-4; experiment: Growth inhibition of human OVCAR4 cells after 48 hrs by SRB assay; type: functional; conditions: OVCAR-4, 48 h; in short: as §1
[31] = test system: SK-MEL-28; experiment: Growth inhibition of human SK-MEL-28 cells after 48 hrs by SRB assay; type: functional; conditions: SK-MEL-28, 48 h; in short: as §1
[32] = test system: HCT-15; experiment: Growth inhibition of human HCT15 cells after 48 hrs by SRB assay; type: functional; conditions: HCT-15, 48 h; in short: as §1
[33] = test system: NCI-H322M; experiment: Growth inhibition of human NCI-H322M cells after 48 hrs by SRB assay; type: functional; in short: as §1
[34] = test system: SF-295; experiment: Growth inhibition of human SF295 cells after 48 hrs by SRB assay; type: functional; conditions: SF-295, 48 h; in short: as §1
[35] = test system: HL-60(TB); experiment: Growth inhibition of human HL-60(TB) cells after 48 hrs by SRB assay; type: functional; conditions: HL-60, 48 h
In short: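 NCI 60-cell-line screen: cells grown in RPMI1640 with 5% fetal calf serum and 2 mM L-glutamine, preincubated 24 h, then exposed to compound in DMSO at five concentrations (10^-4 to 10^-8 M) for 48 h continuous exposure. Growth estimated by sulforhodamine B protein assay; reported as pGI50 (-log molar concentration inhibiting net cell growth by 50%).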

Q: What does the source list for COc1cc(C2CC(c3ccc(N(C)C)cc3)=NN2C(C)=O)cc(OC)c1OC (configuration not stated)?
A: GI50 [1]: 0.794 µM; TGI ([1]; read-out: pTGI (converted)): > 100 µM; GI50 [2]: 0.631 µM; TGI ([2]; read-out: pTGI (converted)): > 100 µM; GI50 [3]: 0.2 µM; TGI ([3]; read-out: pTGI (converted)): 0.631 µM; IC50 [4]: 1.8 µM; GI50 [5]: > 100 µM; TGI ([5]; read-out: pTGI (converted)): > 100 µM; GI50 [6]: 1.26 µM; TGI ([6]; read-out: pTGI (converted)): 20 µM; GI50 [7]: 0.501 µM; TGI ([7]; read-out: pTGI (converted)): > 100 µM; GI50 [8]: 1.26 µM; TGI ([8]; read-out: pTGI (converted)): 63.1 µM; GI50 [9]: 0.794 µM; TGI ([9]; read-out: pTGI (converted)): > 100 µM; GI50 [10]: 2.51 µM; GI50 [11]: 0.631 µM; TGI ([11]; read-out: pTGI (converted)): 12.6 µM; GI50 [12]: 5.01 µM; TGI ([12]; read-out: pTGI (converted)): > 100 µM; GI50 [13]: 0.501 µM; TGI ([13]; read-out: pTGI (converted)): 2.51 µM; GI50 [14]: 1.58 µM; TGI ([14]; read-out: pTGI (converted)): > 100 µM; GI50 [15]: 5.01 µM; TGI ([15]; read-out: pTGI (converted)): > 100 µM; GI50 [16]: 0.631 µM; TGI ([16]; read-out: pTGI (converted)): > 100 µM; GI50 [17]: 0.398 µM; TGI ([17]; read-out: pTGI (converted)): 15.8 µM; GI50 [18]: 2 µM; TGI ([18]; read-out: pTGI (converted)): 12.6 µM; GI50 [19]: 3.98 µM; TGI ([19]; read-out: pTGI (converted)): > 100 µM; GI50 [20]: 0.501 µM; TGI ([20]; read-out: pTGI (converted)): > 100 µM; GI50 [21]: 0.631 µM; TGI ([21]; read-out: pTGI (converted)): > 100 µM; GI50 [22]: 0.316 µM; TGI ([22]; read-out: pTGI (converted)): 1.26 µM; GI50 [23]: 0.631 µM; TGI ([23]; read-out: pTGI (converted)): > 100 µM; GI50 [24]: 2.51 µM; TGI ([24]; read-out: pTGI (converted)): > 100 µM; GI50 [25]: 6.31 µM; TGI ([25]; read-out: pTGI (converted)): > 100 µM; GI50 [26]: 1 µM; TGI ([26]; read-out: pTGI (converted)): 5.01 µM; GI50 [27]: 0.501 µM; TGI ([27]; read-out: pTGI (converted)): 20 µM; GI50 [28]: 0.398 µM; TGI ([28]; read-out: pTGI (converted)): 3.16 µM; GI50 [29]: 2.51 µM; TGI ([29]; read-out: pTGI (converted)): > 100 µM; GI50 [30]: 3.98 µM; TGI ([30]; read-out: pTGI (converted)): > 100 µM; GI50 [31]: 15.8 µM; TGI ([31]; read-out: pTGI (converted)): > 100 µM; GI50 [32]: 0.631 µM; GI50 [33]: 3.98 µM; TGI ([33]; read-out: pTGI (converted)): 63.1 µM; GI50 [34]: 0.158 µM; TGI ([34]; read-out: pTGI (converted)): 0.631 µM; GI50 [35]: 1 µM; TGI ([35]; read-out: pTGI (converted)): 6.31 µM
